Experiments:
[1] = molecular target: T1, Cytosolic phospholipase A2 (Homo sapiens) (UniProt P47712); test: Inhibition of human group 4A cPLA2 at 0.091 mol fraction by mixed micelle-based assay
T1 sequence (whole entry): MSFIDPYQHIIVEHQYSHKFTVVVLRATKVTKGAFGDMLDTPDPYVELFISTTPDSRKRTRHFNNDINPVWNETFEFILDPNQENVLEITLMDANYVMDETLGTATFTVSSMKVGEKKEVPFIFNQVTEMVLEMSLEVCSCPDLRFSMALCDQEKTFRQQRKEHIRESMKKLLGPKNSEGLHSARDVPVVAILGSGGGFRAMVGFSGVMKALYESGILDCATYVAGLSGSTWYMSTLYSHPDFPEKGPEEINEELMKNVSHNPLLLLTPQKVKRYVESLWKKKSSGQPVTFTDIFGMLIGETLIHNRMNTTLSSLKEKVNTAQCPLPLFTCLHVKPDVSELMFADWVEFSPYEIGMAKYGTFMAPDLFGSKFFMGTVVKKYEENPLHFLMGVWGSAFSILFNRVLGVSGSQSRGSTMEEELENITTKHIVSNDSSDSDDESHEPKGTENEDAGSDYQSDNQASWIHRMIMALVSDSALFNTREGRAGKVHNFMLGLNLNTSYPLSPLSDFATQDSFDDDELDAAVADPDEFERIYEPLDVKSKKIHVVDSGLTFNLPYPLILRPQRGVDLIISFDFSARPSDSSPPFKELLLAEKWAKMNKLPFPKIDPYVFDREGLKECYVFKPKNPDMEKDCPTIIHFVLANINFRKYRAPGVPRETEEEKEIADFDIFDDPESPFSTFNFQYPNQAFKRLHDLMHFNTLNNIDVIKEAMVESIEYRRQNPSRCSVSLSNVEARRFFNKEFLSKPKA
In short: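 Modified Dole assay, radiolabel release. Buffer: 100 mM HEPES pH 7.5, 90 μM CaCl2, 2 mM DTT, 0.1 mg/ml BSA. Percent inhibition measured with inhibitor at 0.091 mole fraction of the total substrate interface.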

[2] = molecular target: T2, 85/88 kDa calcium-independent phospholipase A2 (Homo sapiens) (UniProt O60733); test: Inhibition of human group 6A iPLA2 at 0.091 mol fraction by mixed micelle-based assay
T2 sequence (whole entry): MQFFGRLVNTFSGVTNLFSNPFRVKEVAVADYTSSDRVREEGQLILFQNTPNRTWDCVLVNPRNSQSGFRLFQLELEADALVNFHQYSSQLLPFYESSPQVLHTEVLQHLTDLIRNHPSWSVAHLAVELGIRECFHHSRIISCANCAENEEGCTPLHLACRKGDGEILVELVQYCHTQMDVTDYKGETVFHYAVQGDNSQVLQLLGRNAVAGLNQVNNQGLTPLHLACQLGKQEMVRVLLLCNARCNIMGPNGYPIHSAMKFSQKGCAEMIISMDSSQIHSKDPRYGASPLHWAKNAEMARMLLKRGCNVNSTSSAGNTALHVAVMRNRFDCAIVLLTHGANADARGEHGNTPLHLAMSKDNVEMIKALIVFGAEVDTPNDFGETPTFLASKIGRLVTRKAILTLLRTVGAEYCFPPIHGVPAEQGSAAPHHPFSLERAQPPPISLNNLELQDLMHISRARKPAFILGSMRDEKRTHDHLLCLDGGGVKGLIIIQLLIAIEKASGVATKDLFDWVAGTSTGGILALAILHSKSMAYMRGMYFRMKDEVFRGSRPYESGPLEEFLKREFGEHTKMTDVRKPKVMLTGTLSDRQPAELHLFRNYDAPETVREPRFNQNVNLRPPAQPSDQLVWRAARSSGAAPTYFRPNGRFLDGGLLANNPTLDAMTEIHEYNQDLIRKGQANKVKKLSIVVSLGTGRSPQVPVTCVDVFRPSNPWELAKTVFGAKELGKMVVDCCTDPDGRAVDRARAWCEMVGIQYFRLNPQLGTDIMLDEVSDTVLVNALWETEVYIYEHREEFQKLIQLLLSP
In short: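 Modified Dole assay. Buffer: 200 mM HEPES pH 7.0, 1 mM ATP, 2 mM DTT, 0.1 mg/ml BSA. Percent inhibition read with inhibitor at 0.091 mole fraction of the total substrate interface.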

[3] = molecular target: T3, Phospholipase A2 group V (Homo sapiens) (UniProt P39877); test: Inhibition of human group 5 sPLA2 at 0.091 mol fraction by mixed micelle-based assay
T3 sequence (whole entry): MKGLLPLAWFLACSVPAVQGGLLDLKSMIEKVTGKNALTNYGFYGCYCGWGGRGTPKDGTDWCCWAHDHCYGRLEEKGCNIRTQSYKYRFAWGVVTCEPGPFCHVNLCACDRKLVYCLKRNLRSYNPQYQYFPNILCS
In short: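 Modified Dole assay. Inhibitor present at 0.091 mole fraction of the total substrate interface; percent inhibition recorded.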

[4] = molecular target: T2, 85/88 kDa calcium-independent phospholipase A2 (Homo sapiens); test: Inhibition of human group 6A iPLA2 by mixed micelle-based assay
In short: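 Modified Dole assay. Buffer: 200 mM HEPES pH 7.0, 1 mM ATP, 2 mM DTT, 0.1 mg/ml BSA. XI(50) is the inhibitor mole fraction in the total interface causing 50% inhibition. It was estimated for compounds exceeding 90% inhibition at 0.091 mole fraction.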

[5] = molecular target: T1, Cytosolic phospholipase A2 (Homo sapiens); test: Inhibition of human group 4A cPLA2 by mixed micelle-based assay
In short: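 Buffer: 100 mM HEPES pH 7.5, 90 μM CaCl2, 2 mM DTT, 0.1 mg/ml BSA. XI(50) is the inhibitor mole fraction in the total substrate interface that gives 50% inhibition. It was estimated for compounds giving >90% inhibition at 0.091 mole fraction.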

[6] = molecular target: T3, Phospholipase A2 group V (Homo sapiens); test: Inhibition of human group 5 sPLA2 by mixed micelle-based assay
In short: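 Modified Dole assay. XI(50) is the inhibitor mole fraction of the total interface that halves activity. It was estimated only where inhibition at 0.091 mole fraction exceeded 90%.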

inhibition [1] | inhibition [2] | inhibition [3] | XI50 [4] | XI50 [5] | XI50 [6] | SMILES
68% | 99% | 53% | 0.0018 |  |  | O=C(CCCCCCc1ccccc1)C(F)(F)F
94% | 93% | 86% | 0.0011 | 0.0167 | 0.0236 | CCCCCCCCCCCCCCC(F)C(=O)C(F)(F)F (stereo not drawn)
56% | 98% | 46% | 0.0065 |  |  | O=C(CCCCCc1ccccc1)C(F)(F)C(F)(F)F
27% | 49% | 59% |  |  |  | OC(O)(C(F)(F)F)C(F)(F)CCCc1ccccc1
95% | 94% | 84% | 0.0166 | 0.0116 |  | CCCCCCCCCCOc1ccc(CCCCC(=O)C(F)(F)F)cc1
92% | 91% | 86% | 0.0169 | 0.0098 |  | CCCCCCOc1ccc(CCCCC(=O)C(F)(F)F)cc1
< 25% | 50% | 43% |  |  |  | CCCCCCCCCCCCCCCC(=O)C(F)(F)C(F)(F)F
38% | 96% | < 25% | 0.0096 |  |  | O=C(CCCCc1ccccc1)C(F)(F)F
62% | 96% | 48% | 0.0025 |  |  | O=C(CCCCCc1ccccc1)C(F)(F)F
91% | 85% | 82% | 0.0328 | 0.0199 |  | CCCCCCOc1ccc(CCC(=O)C(F)(F)F)cc1
96% | 94% | 80% | 0.0208 | 0.0156 |  | CCCCCCCCCCOc1ccc(CCC(=O)C(F)(F)F)cc1
73% | 95% | 86% | 0.0075 |  |  | CCCCCCOc1ccc(CCC(=O)C(F)(F)C(F)(F)F)cc1
65% | 98% | 75% | 0.0065 |  |  | O=C(CCCCCCc1ccccc1)C(F)(F)C(F)(F)F
< 25% | 98% | 28% | 0.0073 |  |  | O=C(CCCCc1ccccc1)C(F)(F)C(F)(F)F
88% | 71% | 49% |  |  |  | O=C(CCc1ccc(OCc2ccccc2)cc1)C(F)(F)F

SMILES | inhibition [1] | inhibition [2] | inhibition [3] | XI50 [4] | XI50 [5] | XI50 [6]
CCCCCCCCCCCCCCCC(=O)C(F)(F)F | 96% | 92% | 79% | 0.0195 | 0.0223 | 

From ChEMBL document CHEMBL1151758, “Synthesis of polyfluoro ketones for selective inhibition of human phospholipase A2 enzymes” (J Med Chem, 2008)
